Test results from ChEMBL document CHEMBL1165950, “Design and synthesis of new potent anticancer pyrazoles with high FLT3 kinase inhibitory selectivity” (Bioorg Med Chem, 2010).

How the values were obtained:
Type in all cases: functional
NCI-H322M = test: Cytotoxicity against human NCI-H322M cells assessed as cell growth at 10 uM after 48 hrs by sulforhodamine B assay; conditions: read-out: Activity
MDA-MB-231 = test: Cytotoxicity against human MDA-MB-231 cells assessed as cell growth at 100 nM after 48 hrs by sulforhodamine B assay; conditions: MDA-MB-231, 48 h, read-out: Activity
U-251 = test: Cytotoxicity against human U251 cells assessed as cell growth at 0.001 uM after 48 hrs by sulforhodamine B assay; conditions: U-251, 48 h, read-out: Activity
[1] = Cytotoxicity against human RPMI8266 cells assessed as cell growth at 1 uM after 48 hrs by sulforhodamine B assay; conditions: read-out: Activity
EKVX = test: Cytotoxicity against human EKVX cells assessed as cell growth at 1 uM after 48 hrs by sulforhodamine B assay; conditions: read-out: Activity
OVCAR-4 [2] = test: Cytotoxicity against human OVCAR4 cells assessed as cell growth at 10 uM; conditions: read-out: Activity
Method in brief: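 NCI-60 screen: cells grown in RPMI 1640 with 5% FBS and 2 mM L-glutamine, plated at 5000–40,000 cells/well according to doubling time, and preincubated 24 h at 37 °C, 5% CO2. The single 10 µM dose (DMSO stock) was added, then incubated 48 h. Cells were TCA-fixed and stained with 0.4% SRB, read at 515 nm, and growth % calculated against time-zero and control plates.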

LOX IMVI [3] = test: Cytotoxicity against human LOXIMVI cells assessed as cell growth at 10 uM after 48 hrs by sulforhodamine B assay; conditions: read-out: Activity
SNB-19 [4] = test: Cytotoxicity against human SNB19 cells assessed as cell growth at 0.001 uM after 48 hrs by sulforhodamine B assay; conditions: SNB-19, 48 h, read-out: Activity
OVCAR-4 [5] = test: Cytotoxicity against human OVCAR4 cells assessed as cell growth at 0.01 uM after 48 hrs by sulforhodamine B assay; conditions: OVCAR-4, 48 h, read-out: Activity
SK-MEL-5 = test: Cytotoxicity against human SK-MEL-5 cells assessed as cell growth at 0.01 uM after 48 hrs by sulforhodamine B assay; conditions: SK-MEL-5, 48 h, read-out: Activity
HCT-116 = test: Cytotoxicity against human HCT116 cells assessed as cell growth at 0.01 uM after 48 hrs by sulforhodamine B assay; conditions: HCT-116, 48 h, read-out: Activity
A498 = test: Cytotoxicity against human A498 cells assessed as cell growth at 0.001 uM after 48 hrs by sulforhodamine B assay; conditions: A498, 48 h, read-out: Activity
Method in brief: (§1)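 NCI-60 five-dose screen. Cells were grown in RPMI 1640 with 5% FBS and 2 mM L-glutamine, plated at 5000–40,000 cells/well and preincubated for 24 h. Time-zero plates were TCA-fixed. DMSO-solubilized drug was added at five concentrations (10-fold or ½-log serial dilutions) for 48 h at 37 °C, 5% CO2. Cells were TCA-fixed, stained with 0.4% SRB and read at 515 nm. Percent growth used time-zero, control and test absorbances.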

HCC 2998 = test: Cytotoxicity against human HCC2998 cells assessed as cell growth at 10 uM; conditions: read-out: Activity
Method in brief: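 Single-dose NCI-60 screen at 10 µM. Cells were grown in RPMI 1640 with 5% FBS and 2 mM L-glutamine, then treated for 48 h at 37 °C. Protein was measured by SRB staining with absorbance at 515 nm. Percentage growth was recorded, and inhibition percentage was calculated as 100 minus growth percentage.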

SNB-19 [6] = test: Growth inhibition of human SNB19 cells after 48 hrs by sulforhodamine B assay; conditions: SNB-19, 48 h; for CC50: read-out: LC50 (the source's name)
Method in brief: (§2)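 NCI 60-cell screen, five-dose mode. Cells grown in RPMI 1640 with 5% FBS and 2 mM L-glutamine and plated at 5000-40,000 cells/well according to doubling time. After 24 h preincubation, a Tz plate was TCA-fixed. Five concentrations (10-fold or 1/2 log dilutions) were applied for 48 h at 37 °C. SRB staining read at 515 nm. IC50 taken from [(Ti-Tz)/(C-Tz)]×100 = 50.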

MOLT-4 = test: Growth inhibition of human MOLT4 cells after 48 hrs by sulforhodamine B assay; conditions: MOLT-4, 48 h; method in brief: as §2
UO-31 = test: Growth inhibition of human UO31 cells after 48 hrs by sulforhodamine B assay; conditions: UO-31, 48 h; for CC50: read-out: LC50 (the source's name); method in brief: as §2
SNB-75 [7] = test: Cytotoxicity against human SNB75 cells assessed as cell growth at 1 uM after 48 hrs by sulforhodamine B assay; conditions: SNB-75, 48 h, read-out: Activity
DU-145 = test: Growth inhibition of human DU145 cells after 48 hrs by sulforhodamine B assay; conditions: DU-145, 48 h
Method in brief: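 NCI five-dose SRB assay in RPMI 1640 with 5% FBS and 2 mM L-glutamine. Cells were preincubated 24 h, then exposed 48 h at 37 °C to five concentrations (10-fold or half-log serial dilutions from DMSO stocks). TCA fixation, SRB staining, and absorbance at 515 nm followed. IC50 was taken where [(Ti−Tz)/(C−Tz)]×100 = 50, with Tz as time-zero cell density.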

BT-549 = test: Cytotoxicity against human BT549 cells assessed as cell growth at 10 uM after 48 hrs by sulforhodamine B assay; conditions: BT-549, 48 h, read-out: Activity; method in brief: as §1
PC-3 = test: Cytotoxicity against human PC3 cells assessed as cell growth at 100 nM after 48 hrs by sulforhodamine B assay; conditions: PC-3, 48 h, read-out: Activity
UACC-62 = test: Growth inhibition of human UACC62 cells after 48 hrs by sulforhodamine B assay; conditions: UACC-62, 48 h; for CC50: read-out: LC50 (the source's name); method in brief: as §2
SNB-75 [8] = test: Cytotoxicity against human SNB75 cells assessed as cell growth at 0.001 uM after 48 hrs by sulforhodamine B assay; conditions: SNB-75, 48 h, read-out: Activity
LOX IMVI [9] = test: Cytotoxicity against human LOXIMVI cells assessed as cell growth at 100 nM after 48 hrs by sulforhodamine B assay; conditions: read-out: Activity
OVCAR-3 = test: Cytotoxicity against human OVCAR-3 cells assessed as cell growth at 1 uM after 48 hrs by sulforhodamine B assay; conditions: OVCAR-3, 48 h, read-out: Activity
K562 = test: Cytotoxicity against human K562 cells assessed as cell growth at 1 uM after 48 hrs by sulforhodamine B assay; conditions: K562, 48 h, read-out: Activity
SK-OV-3 = test: Growth inhibition of human SKOV3 cells after 48 hrs by sulforhodamine B assay; conditions: SK-OV-3, 48 h; for CC50: read-out: LC50 (the source's name); method in brief: as §2
TK-10 = test: Cytotoxicity against human TK10 cells assessed as cell growth at 100 nM after 48 hrs by sulforhodamine B assay; conditions: TK-10, 48 h, read-out: Activity

Row | Structure (SMILES) | growth at 10 µM (NCI-H322M) | growth at 0.1 µM (MDA-MB-231) | growth at 0.001 µM (U-251) | growth at 1 µM [1] | growth at 1 µM (EKVX) | growth at 10 µM (OVCAR-4 [2]) | growth at 10 µM (LOX IMVI [3]) | growth at 0.001 µM (SNB-19 [4]) | growth at 0.01 µM (OVCAR-4 [5]) | growth at 0.01 µM (SK-MEL-5) | growth at 0.01 µM (HCT-116) | growth at 0.001 µM (A498) | growth at 10 µM (HCC 2998) | GI50 (SNB-19 [6]) | TGI (SNB-19 [6]) | CC50 (SNB-19 [6]) | GI50 (MOLT-4) | LC50 (MOLT-4) | TGI (MOLT-4) | GI50 (UO-31) | also measured
1 | Cc1cc(O)cc(-c2nn(CC#N)cc2-c2ccnc(-c3ccc(Oc4ccccc4)cc3)c2)c1 | -89% | 85% | 97% | -20% | -4% | 49.8% | -86% | 101% | 112% | 93% | 94% | 88% | 28.2% | 1.07 µM | 23.4 µM | 51.1 µM | 2.03 µM | > 100 µM | 6.82 µM | 2.18 µM | TGI (UO-31): 6.54 µM; CC50 (UO-31): 31.7 µM; growth at 1 µM (SNB-75 [7]): 30%; GI50 (DU-145): 2.28 µM; LC50 (DU-145): 26.1 µM; TGI (DU-145): 7.18 µM; growth at 10 µM (BT-549): -81%; growth at 0.1 µM (PC-3): 81%; GI50 (UACC-62): 4.67 µM; TGI (UACC-62): 18.1 µM; CC50 (UACC-62): 44.4 µM; growth at 0.001 µM (SNB-75 [8]): 86%; growth at 0.1 µM (LOX IMVI [9]): 103%; growth at 1 µM (OVCAR-3): -63%; growth at 1 µM (K562): -13%; GI50 (SK-OV-3): 1.2 µM; TGI (SK-OV-3): 24.4 µM; CC50 (SK-OV-3): 49.6 µM; growth at 0.1 µM (TK-10): 102%
2 | COc1cc(C)cc(-c2nn(CC#N)cc2-c2ccnc(-c3ccc(N(C)C)cc3)c2)c1 | 27% | 52% | 94% | 1% | 28% | 17.1% | -23% | 102% | 98% | 104% | 97% | 91% | -46.5% | 0.567 µM | > 100 µM | > 100 µM | 0.626 µM | > 100 µM | > 100 µM | 0.619 µM | TGI (UO-31): 98.7 µM; CC50 (UO-31): > 100 µM; growth at 1 µM (SNB-75 [7]): -12%; GI50 (DU-145): 0.319 µM; LC50 (DU-145): > 100 µM; TGI (DU-145): 1.11 µM; growth at 10 µM (BT-549): -30%; growth at 0.1 µM (PC-3): 14%; GI50 (UACC-62): 0.337 µM; TGI (UACC-62): 40.7 µM; CC50 (UACC-62): > 100 µM; growth at 0.001 µM (SNB-75 [8]): 95%; growth at 0.1 µM (LOX IMVI [9]): 39%; growth at 1 µM (OVCAR-3): -41%; growth at 1 µM (K562): 4%; GI50 (SK-OV-3): 0.304 µM; TGI (SK-OV-3): 0.882 µM; CC50 (SK-OV-3): > 100 µM; growth at 0.1 µM (TK-10): 50%
3 | COc1cc(C)cc(-c2c(-c3ccnc(-c4ccc(C(C)=O)cc4)c3)cnn2CC#N)c1 | 70% | 86% | 104% | -4% | 37% | 80.2% | 21% | 102% | 101% | 94% | 91% | 74% | 80.8% | > 100 µM | > 100 µM | > 100 µM | 2.63 µM | > 100 µM | > 100 µM | 2.61 µM | TGI (UO-31): > 100 µM; CC50 (UO-31): > 100 µM; growth at 1 µM (SNB-75 [7]): -5%; GI50 (DU-145): 3.42 µM; LC50 (DU-145): > 100 µM; TGI (DU-145): > 100 µM; growth at 10 µM (BT-549): 24%; growth at 0.1 µM (PC-3): 83%; GI50 (UACC-62): 4.05 µM; TGI (UACC-62): > 100 µM; CC50 (UACC-62): > 100 µM; growth at 0.001 µM (SNB-75 [8]): 80%; growth at 0.1 µM (LOX IMVI [9]): 85%; growth at 1 µM (OVCAR-3): -10%; growth at 1 µM (K562): 4%; GI50 (SK-OV-3): 4.22 µM; TGI (SK-OV-3): > 100 µM; CC50 (SK-OV-3): > 100 µM; growth at 0.1 µM (TK-10): 111%
